According to ChEMBL document CHEMBL1833901, “MDM2-p53 protein-protein interaction inhibitors: a-ring substituted isoindolinones” (Bioorg Med Chem Lett, 2011):
Blank lines part the entries; values can stand above or below the molecule they belong to. The source made the active and inactive calls. No cut-off for these calls is given here.

Key:
[1] = tested on: SJSA-1; experiment: Growth inhibition of human SJSA1 cells expressing MDM2 by SRB assay; type: functional
In short: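 Growth inhibition assayed in the MDM2-amplified cell line SJSA-1. Values are the mean of at least three determinations ± SE.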

[2] = tested on: HCT-116; experiment: Growth inhibition of human HCT116 cells expressing MDM2 by SRB assay; type: functional
[3] = tested on: HCT-116; experiment: Growth inhibition of p53 deficient human HCT116 cells expressing MDM2 by SRB assay; type: functional
[4] = tested on: A2780; experiment: Growth inhibition of human A2780 cells expressing MDM2 by SRB assay; type: functional
[5] = Growth inhibition of human A2780/CP70 cells expressing isogenically paired p53 mutant by SRB assay; type: functional
[6] = biological target: Tumour suppressor p53/oncoprotein Mdm2 (Homo sapiens, UniProt Q00987); experiment: Inhibition of human MDM2-p53 interaction after 20 mins by […] method; type: protein assay
Chain of Tumour suppressor p53/oncoprotein Mdm2 (P04637 whole entry): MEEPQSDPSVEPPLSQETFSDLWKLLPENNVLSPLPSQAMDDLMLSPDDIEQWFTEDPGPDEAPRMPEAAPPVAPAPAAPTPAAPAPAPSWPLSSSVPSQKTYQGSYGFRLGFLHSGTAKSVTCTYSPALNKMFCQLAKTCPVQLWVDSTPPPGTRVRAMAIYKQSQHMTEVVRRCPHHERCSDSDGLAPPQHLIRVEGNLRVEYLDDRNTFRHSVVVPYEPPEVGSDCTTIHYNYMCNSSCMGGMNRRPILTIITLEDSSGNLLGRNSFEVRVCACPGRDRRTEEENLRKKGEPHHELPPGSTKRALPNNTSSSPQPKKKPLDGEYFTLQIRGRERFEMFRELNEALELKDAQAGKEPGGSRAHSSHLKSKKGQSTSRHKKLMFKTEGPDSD
Chain of Tumour suppressor p53/oncoprotein Mdm2 (Q00987 whole entry): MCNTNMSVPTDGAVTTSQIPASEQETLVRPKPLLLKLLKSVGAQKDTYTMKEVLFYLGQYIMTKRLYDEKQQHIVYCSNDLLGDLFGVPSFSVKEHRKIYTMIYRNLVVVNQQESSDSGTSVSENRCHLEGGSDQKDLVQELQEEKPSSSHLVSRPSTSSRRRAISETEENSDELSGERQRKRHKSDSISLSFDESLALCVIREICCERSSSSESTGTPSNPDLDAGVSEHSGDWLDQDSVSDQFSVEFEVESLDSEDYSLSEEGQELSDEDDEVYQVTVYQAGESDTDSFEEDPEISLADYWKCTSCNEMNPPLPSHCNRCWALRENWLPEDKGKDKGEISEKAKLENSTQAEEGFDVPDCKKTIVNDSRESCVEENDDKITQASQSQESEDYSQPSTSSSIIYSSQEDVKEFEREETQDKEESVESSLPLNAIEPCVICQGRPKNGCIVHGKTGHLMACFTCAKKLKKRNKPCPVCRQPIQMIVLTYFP

[7] = tested on: SJSA-1; experiment: Increase of MDM2 expression in human SJSA1 cells after 6 hrs by Western blotting; type: functional, cell-based
[8] = tested on: SJSA-1; experiment: Increase of P53 expression in human SJSA1 cells after 6 hrs by Western blotting; type: functional, cell-based
[9] = tested on: SJSA-1; experiment: Increase of P21 protein level in human SJSA1 cells after 6 hrs by Western blotting; type: functional, cell-based
[10] = tested on: SJSA-1; experiment: Increase of P21 protein level in human SJSA1 cells at 5 to 10 uM after 6 hrs by Western blotting; type: functional, cell-based
[11] = tested on: SJSA-1; experiment: Increase of P53 expression in human SJSA1 cells at 5 to 10 uM after 6 hrs by Western blotting; type: functional, cell-based
[12] = tested on: SJSA-1; experiment: Increase of MDM2 expression in human SJSA1 cells at 5 to 10 uM after 6 hrs by Western blotting; type: functional, cell-based

SMILES: CC1=C(C)C(OCC2(CO)CC2)(c2ccc(Cl)cc2)N(Cc2ccccc2)C1=O (stereo not drawn)
IC50 [6]: 3.45 µM

SMILES: O=C1c2cccc(Cl)c2C(OCC2(CO)CC2)(c2ccc(Cl)cc2)N1Cc1ccc([N+](=O)[O-])cc1 (racemic) [listing 1 of 2 here]
Activity [7]: Dose-dependent effect
Activity [8]: Dose-dependent effect
Activity [9]: Dose-dependent effect

SMILES: O=C1c2cccc(Cl)c2C(OCC2(CO)CC2)(c2ccc(Cl)cc2)N1Cc1ccc([N+](=O)[O-])cc1 (single isomer, unassigned; (+)) [listing 2 of 2 here]
Activity [10]: inactive
Activity [11]: inactive
Activity [12]: inactive

SMILES: CCCN1C(=O)C(C)=C(C)C1(OCC1(CO)CC1)c1ccc(Cl)cc1 (stereo not drawn)
IC50 [6]: 8.9 µM

SMILES: O=C1C2=C(CCCC2)C(OCC2(CO)CC2)(c2ccc(Cl)cc2)N1Cc1ccc([N+](=O)[O-])cc1 (stereo not drawn)
IC50 [6]: 3.47 µM

SMILES: O=C1c2cccc(Cl)c2C(OCC2(CO)CC2)(c2ccc(Cl)cc2)N1Cc1ccc(S(=O)(=O)C(F)(F)F)cc1 (stereo not drawn)
IC50 [6]: 9 µM

SMILES: O=C1c2cccc(Cl)c2C(OCC2(CO)CC2)(c2ccc(Cl)cc2)N1Cc1ccc([N+](=O)[O-])cc1 (single isomer, unassigned; (-)) [listing 1 of 2 here]
Activity [7]: Dose-dependent effect
Activity [8]: Dose-dependent effect
Activity [9]: Dose-dependent effect

SMILES: CC(C)(C)C[C@H]1N[C@@H](C(=O)NCCN2CCOCC2)[C@H](c2cccc(Cl)c2F)[C@@]12C(=O)Nc1cc(Cl)ccc12
GI50 ([1]; Homo sapiens, SJSA-1): 0.55 µM
GI50 ([2]; Homo sapiens, HCT-116): 1.3 µM
GI50 ([3]; Homo sapiens, HCT-116): 11.8 µM
GI50 ([4]; Homo sapiens, A2780): 1.19 µM
GI50 ([5]; Homo sapiens, A2780/CP70): 15.1 µM

The next lines start with results.

GI50 [1]: 12.2 µM
GI50 [2]: 12.3 µM
GI50 [3]: 14.4 µM
GI50 [4]: 7.7 µM
SMILES: O=C1c2cccc(Cl)c2C(OCC2(CO)CC2)(c2ccc(Cl)cc2)N1Cc1ccc([N+](=O)[O-])cc1 (single isomer, unassigned; (+)) [listing 1 of 2 here]
GI50 [5]: 14.5 µM

GI50 ([1]; Homo sapiens, SJSA-1): 1.3 µM
GI50 ([2]; Homo sapiens, HCT-116): 2.1 µM
GI50 ([3]; Homo sapiens, HCT-116): 25.6 µM
GI50 ([4]; Homo sapiens, A2780): 1.6 µM
SMILES: COc1ccc(C2=N[C@@H](c3ccc(Cl)cc3)[C@@H](c3ccc(Cl)cc3)N2C(=O)N2CCNC(=O)C2)c(OC(C)C)c1 [NUTLIN-3]
GI50 ([5]; Homo sapiens, A2780/CP70): 20.4 µM

GI50 [1]: 3.7 µM
GI50 [2]: 3.7 µM
GI50 ([3]; Homo sapiens, HCT-116): 12.5 µM
GI50 [4]: 3.3 µM
SMILES: O=C1c2cccc(Cl)c2C(OCC2(CO)CC2)(c2ccc(Cl)cc2)N1Cc1ccc([N+](=O)[O-])cc1 (single isomer, unassigned; (-)) [listing 2 of 2 here]
GI50 ([5]; Homo sapiens, A2780/CP70): 13.6 µM

GI50 [1]: 6 µM
GI50 [2]: 6 µM
GI50 [3]: 14.9 µM
GI50 [4]: 4.2 µM
SMILES: O=C1c2cccc(Cl)c2C(OCC2(CO)CC2)(c2ccc(Cl)cc2)N1Cc1ccc([N+](=O)[O-])cc1 (racemic) [listing 2 of 2 here]
GI50 [5]: 15.9 µM
